The results in this text go back to ChEMBL document CHEMBL4725340, “New coumarin-benzotriazole based hybrid molecules as inhibitors of acetylcholinesterase and amyloid aggregation” (Bioorg Med Chem Lett, 2020).

The structures appear in SMILES notation. Active and inactive are the calls of the source. The calls are words filed in the database; no cut-off is given here.

In data set [1] the target is T1, Acetylcholinesterase (Electrophorus electricus, UniProt O42275). The experiment in a line: Inhibition of electric eel AChE by Ellman's method. For orientation: Ellman's reagent forms a yellow product with free thiols.
The target of the next data set is Cholinesterase (Equus caballus, UniProt P81908). The data set is described as follows: Inhibition of equine serum BuChE by Ellman's method. Put shortly:
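Ellman's method with equine serum BuChE, run as for AChE; triplicate experiments; IC50 (50% inhibitory concentration) as mean ± SD of three independent experiments.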

Data set [2] concerns the target Amyloid-beta precursor protein (Homo sapiens) (UniProt P05067). The data set is described as follows: Inhibition of copper-induced amyloid beta (1 to 42) (unknown origin) aggregation at 50 uM by thioflavin T based fluorescence assay relative to control. Put shortly:
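Thioflavin T fluorescence assay of copper-mediated Aβ1-42 aggregation; test sample at 50 μM; curcumin as reference anti-amyloidogenic agent; percentage inhibition of aggregation estimated.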

The next data set relates to SH-SY5Y. The experiment in a line: Cytotoxicity against human SH-SY5Y cells at 0.001 to 100 uM after 24 hrs by MTT assay. On the technique in general: Formazan colour is commonly taken as a measure of viable cells.
The target in data set [3] is T1, Acetylcholinesterase. The data set is described as follows: Mixed type inhibition of electric eel AChE assessed as inhibition constant using varying levels of acetylthiocholine as substrate by reciprocal Lineweaver-Burk plot analysis. Put shortly:
(§1)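 Kinetics with electric eel AChE (Ellman's method): no inhibitor plus three inhibitor concentrations, substrate varied over […] (so in the source); double-reciprocal Lineweaver-Burk plots overlaid; slope/intercept changes and intersection quadrant used to assign inhibition type; Ki calculated from the plots.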

Data set [4] concerns the target Acetylcholinesterase (Electrophorus electricus) (UniProt O42275). The experiment in a line: Mixed type inhibition of electric eel AChE assessed as decrease in Vmax by reciprocal Lineweaver-Burk plot analysis. In a few lines: as §1
Data set [5] shares this target. The data set is described as follows: Mixed type inhibition of electric eel AChE assessed as increase in Km by reciprocal Lineweaver-Burk plot analysis. Put shortly:
as §1

Data set [6] has as its target Cholinesterase (Equus caballus) (UniProt P81908). The experiment in a line: Inhibition of equine serum BuChE at 50 to 100 uM by Ellman's method. Conditions: dose microM 50-100. Put shortly:
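Equine serum BuChE by Ellman's method, with the test compound at two additional single concentrations, 50 and 100 μM; inhibition read at each.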

Data set [7] in a line: Metal chelating activity assessed as compound-Cu2+ complex formation by measuring blue shift in absorption intensity at 5 uM by UV spectra analysis.
Data set [8] can be described thus: Metal chelating activity assessed as compound-Fe2+ complex formation by measuring blue shift in absorption intensity at 5 uM by UV spectra analysis.
Data set [9] can be described thus: Metal chelating activity assessed as compound-Zn2+ complex formation by measuring blue shift in absorption intensity at 5 uM by UV spectra analysis.
Data set [10] in a line: Metal chelating activity assessed as formation of Cu2+-compound complex stoichiometry ratio of 2:1 at 5 uM in presence of CuCl2 by UV spectra analysis.
Data set [11] has as its system DNA. The data set is described as follows: Protection against Fenton reagent-induced Escherichia coli plasmid pBR322 DNA cleavage assessed as reduction in supercoiled circular DNA(1) form to open circular DNA(2) at 0.2 to 1 mM. Format: nucleic-acid assay. Conditions: dose mM 0.2-1.
Data set [12] relates to DNA. The data set is described as follows: Protection against Fenton reagent-induced Escherichia coli plasmid pBR322 DNA cleavage assessed as reduction in supercoiled circular DNA(1) form to linear circular DNA(3) at 0.2 to 1 mM. Format: nucleic-acid assay. Conditions: dose mM 0.2-1.
Data set [13] in a line: Metal chelating activity assessed as compound-Mg2+ complex formation by measuring blue shift in absorption intensity at 5 uM by UV spectra analysis.

Cholinesterase, sequence (P81908 whole entry): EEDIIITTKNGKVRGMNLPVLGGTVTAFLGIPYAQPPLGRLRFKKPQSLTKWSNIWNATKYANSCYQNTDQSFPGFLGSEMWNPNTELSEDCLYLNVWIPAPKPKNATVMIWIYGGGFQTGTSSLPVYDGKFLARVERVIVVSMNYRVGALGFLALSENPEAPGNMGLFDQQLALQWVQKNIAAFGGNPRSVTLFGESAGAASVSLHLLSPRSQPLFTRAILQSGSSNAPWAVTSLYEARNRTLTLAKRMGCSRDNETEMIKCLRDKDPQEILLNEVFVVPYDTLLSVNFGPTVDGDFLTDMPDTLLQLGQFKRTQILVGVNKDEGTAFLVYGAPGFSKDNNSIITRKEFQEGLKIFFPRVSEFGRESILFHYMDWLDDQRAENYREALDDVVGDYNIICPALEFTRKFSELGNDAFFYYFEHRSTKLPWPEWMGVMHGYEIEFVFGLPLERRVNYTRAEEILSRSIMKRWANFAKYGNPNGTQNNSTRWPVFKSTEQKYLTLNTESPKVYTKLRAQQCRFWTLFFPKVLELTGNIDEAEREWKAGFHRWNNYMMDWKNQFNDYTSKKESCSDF
T1 sequence (O42275 whole entry): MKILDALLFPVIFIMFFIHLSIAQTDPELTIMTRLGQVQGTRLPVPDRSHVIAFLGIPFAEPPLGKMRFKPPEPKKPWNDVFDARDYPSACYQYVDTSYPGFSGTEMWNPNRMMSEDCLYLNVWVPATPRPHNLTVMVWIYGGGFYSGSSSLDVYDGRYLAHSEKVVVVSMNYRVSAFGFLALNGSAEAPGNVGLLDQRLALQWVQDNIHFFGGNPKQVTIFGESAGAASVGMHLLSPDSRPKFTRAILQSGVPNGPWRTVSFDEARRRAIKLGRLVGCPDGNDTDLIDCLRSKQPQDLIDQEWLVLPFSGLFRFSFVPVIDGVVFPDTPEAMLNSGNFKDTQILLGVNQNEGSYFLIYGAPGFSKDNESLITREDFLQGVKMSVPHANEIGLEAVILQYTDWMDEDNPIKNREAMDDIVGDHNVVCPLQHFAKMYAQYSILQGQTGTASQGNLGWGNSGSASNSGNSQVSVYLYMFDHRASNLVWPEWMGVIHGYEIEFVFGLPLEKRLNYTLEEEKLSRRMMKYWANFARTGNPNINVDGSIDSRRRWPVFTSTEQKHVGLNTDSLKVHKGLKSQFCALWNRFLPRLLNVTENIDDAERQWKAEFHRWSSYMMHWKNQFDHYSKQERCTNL
Amyloid-beta precursor protein (Homo sapiens), sequence (P05067 whole entry): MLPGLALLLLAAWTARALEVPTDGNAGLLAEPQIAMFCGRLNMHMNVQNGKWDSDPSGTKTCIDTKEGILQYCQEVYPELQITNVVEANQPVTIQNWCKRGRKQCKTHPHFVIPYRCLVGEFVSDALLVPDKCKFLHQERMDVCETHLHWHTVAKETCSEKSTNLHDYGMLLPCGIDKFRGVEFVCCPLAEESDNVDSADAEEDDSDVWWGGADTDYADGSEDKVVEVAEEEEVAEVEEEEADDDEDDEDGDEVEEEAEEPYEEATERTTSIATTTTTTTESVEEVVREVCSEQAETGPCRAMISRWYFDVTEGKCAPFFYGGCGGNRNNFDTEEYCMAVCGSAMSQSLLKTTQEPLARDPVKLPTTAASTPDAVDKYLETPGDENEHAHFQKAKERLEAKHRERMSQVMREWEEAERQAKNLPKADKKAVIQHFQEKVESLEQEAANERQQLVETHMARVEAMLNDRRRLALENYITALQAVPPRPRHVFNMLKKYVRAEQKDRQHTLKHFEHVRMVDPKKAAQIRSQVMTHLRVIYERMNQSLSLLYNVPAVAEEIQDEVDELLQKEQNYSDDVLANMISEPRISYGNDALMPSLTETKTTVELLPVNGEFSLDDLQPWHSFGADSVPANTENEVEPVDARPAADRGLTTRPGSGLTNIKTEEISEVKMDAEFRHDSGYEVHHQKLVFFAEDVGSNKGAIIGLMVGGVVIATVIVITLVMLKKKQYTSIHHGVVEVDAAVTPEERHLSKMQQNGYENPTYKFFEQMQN
Acetylcholinesterase (Electrophorus electricus), sequence (O42275 24-633 limits assumed): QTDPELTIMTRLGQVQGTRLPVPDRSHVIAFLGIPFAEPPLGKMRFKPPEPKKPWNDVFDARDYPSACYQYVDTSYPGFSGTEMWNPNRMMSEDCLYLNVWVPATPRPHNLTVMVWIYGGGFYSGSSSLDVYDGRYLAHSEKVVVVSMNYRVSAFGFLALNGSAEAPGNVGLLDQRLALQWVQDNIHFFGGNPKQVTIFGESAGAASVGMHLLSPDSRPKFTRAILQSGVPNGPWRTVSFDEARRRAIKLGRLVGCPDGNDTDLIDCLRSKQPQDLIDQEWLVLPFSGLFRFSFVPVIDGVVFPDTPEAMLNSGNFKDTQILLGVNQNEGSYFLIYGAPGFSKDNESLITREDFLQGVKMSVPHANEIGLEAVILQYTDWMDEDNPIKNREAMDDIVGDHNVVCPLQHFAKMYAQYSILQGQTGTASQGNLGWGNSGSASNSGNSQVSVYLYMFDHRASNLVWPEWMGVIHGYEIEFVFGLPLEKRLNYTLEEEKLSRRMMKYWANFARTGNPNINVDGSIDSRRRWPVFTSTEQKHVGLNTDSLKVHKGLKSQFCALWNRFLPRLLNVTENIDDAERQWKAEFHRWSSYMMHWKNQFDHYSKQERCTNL
Cholinesterase (Equus caballus), sequence (P81908 whole entry): as the sequence (P81908 whole entry) above

A word on the IC50: it is the midpoint of a concentration-inhibition curve. Higher therefore signals lower potency. What is called inhibition is the share of the control response that was lost under treatment. In the case of `O=c1ccc2ccc(OCCCCCn3cc(COn4nnc5ccccc54)nn3)cc2o1`, the IC50 at Acetylcholinesterase [1] and at Cholinesterase was not below 10 µM throughout. The molecule further yielded an inhibition in [2] of less than 10%.

On to `O=c1cc(OCCCCn2cc(Cn3nc4ccccc4n3)nn2)c2ccccc2o1`, for which the IC50 against Acetylcholinesterase [1] is 2.09 µM; on Cholinesterase it was not below 10 µM. In data set [2], this molecule gave an inhibition of less than 10%.

In the case of `O=c1cc(OCCCCCn2cc(COn3nnc4ccccc43)nn2)c2ccccc2o1`, the concentration for half-maximal inhibition (IC50) at Acetylcholinesterase [1] and against Cholinesterase was not below 10 µM each time. Further, the inhibition in data set [2] was less than 10%.

`O=c1cc(OCCCCCn2cc(Cn3nnc4ccccc43)nn2)c2ccccc2o1`: the results for the half-inhibitory concentration (IC50) against Acetylcholinesterase [1] and against Cholinesterase were 1.14 µM and not below 10 µM, respectively. The molecule also returned an inhibition in data set [2] of 11.4%.

On to `O=c1ccc2ccc(OCCCCCCn3cc(Cn4nnc5ccccc54)nn3)cc2o1`, for which the IC50 on Acetylcholinesterase [1] and at Cholinesterase was not below 10 µM each time. Moreover, in [2], the inhibition is less than 10%.

Turning to `O=c1ccc2ccc(OCCCCCCn3cc(Cn4nc5ccccc5n4)nn3)cc2o1`, the half-inhibitory concentration (IC50) against Acetylcholinesterase [1] and on Cholinesterase was not below 10 µM throughout. In data set [2], this molecule returned an inhibition of less than 10%.

For `O=c1ccc2ccc(OCCCCCCn3cc(COn4nnc5ccccc54)nn3)cc2o1`, the concentration for half-maximal inhibition (IC50) against Acetylcholinesterase [1] and on Cholinesterase was not below 10 µM in each case. Besides, the inhibition in [2] is less than 10%.

Take `O=c1ccc2ccc(OCCCCn3cc(Cn4nnc5ccccc54)nn3)cc2o1`: the IC50 against Acetylcholinesterase [1] is 4.33 µM; at Cholinesterase it was not below 10 µM. The molecule also displayed an inhibition in data set [2] of 11.4%.

On to `O=c1ccc2ccc(OCCCn3cc(Cn4nc5ccccc5n4)nn3)cc2o1`, for which the results for the IC50 against Acetylcholinesterase [1] and on Cholinesterase were 1.16 µM and not below 10 µM, respectively. In addition, the inhibition in data set [2] is less than 10%.

On to `O=c1cc(OCCCCCCn2cc(Cn3nc4ccccc4n3)nn2)c2ccccc2o1`, for which the IC50 against Acetylcholinesterase [1] is 6.23 µM; on Cholinesterase, not below 10 µM. In addition, in data set [2], the inhibition is less than 10%.

In the case of `COc1cc2c(cc1OC)C(=O)C(CC1CCN(Cc3ccccc3)CC1)C2` (stereo not drawn) [DONEPEZIL], the Activity entry in the data set on SH-SY5Y is reported as “Non-Toxic”.

For the molecule `O=c1ccc2ccc(OCCn3cc(COn4nnc5ccccc54)nn3)cc2o1`, the IC50 was 2.01 µM against Acetylcholinesterase [1] and not below 10 µM against Cholinesterase. This molecule showed an inhibition in data set [2] of 11.4%.

Take `O=c1cc(OCCCCCn2cc(Cn3nc4ccccc4n3)nn2)c2ccccc2o1`: the IC50 at Acetylcholinesterase [1] is 4.81 µM; against Cholinesterase, not below 10 µM. The inhibition in data set [2] was less than 10%.

On to `O=c1cc(OCCn2cc(COn3nnc4ccccc43)nn2)c2ccccc2o1`, for which the IC50 is 4.32 µM against Acetylcholinesterase [1] and not below 10 µM against Cholinesterase. Besides, in [2], the inhibition stood at 16.2%.

In the case of `O=c1cc(OCCCn2cc(COn3nnc4ccccc43)nn2)c2ccccc2o1`, the half-inhibitory concentration (IC50) at Acetylcholinesterase [1] was 1.32 µM; on Cholinesterase, not below 10 µM. The molecule further showed an inhibition in data set [2] of less than 10%.

For the molecule `O=c1ccc2ccc(OCCCCCn3cc(Cn4nnc5ccccc54)nn3)cc2o1`, the results for the IC50 against Acetylcholinesterase [1] and on Cholinesterase were 5.43 µM and not below 10 µM, respectively. For the same molecule, the inhibition in [2] is less than 10%.

Take `O=c1ccc2ccc(OCCCCn3cc(Cn4nc5ccccc5n4)nn3)cc2o1`: the half-inhibitory concentration (IC50) on Acetylcholinesterase [1] was 5.44 µM; on Cholinesterase, not below 10 µM. For the same molecule, the inhibition in [2] was less than 10%.

`O=c1cc(OCCCCn2cc(COn3nnc4ccccc43)nn2)c2ccccc2o1`: the half-maximal inhibitory concentration (IC50) was 3.23 µM at Acetylcholinesterase [1] and not below 10 µM against Cholinesterase. Further, the inhibition in [2] was less than 10%.

In the case of `O=c1ccc2ccc(OCCCn3cc(COn4nnc5ccccc54)nn3)cc2o1`, the IC50 against Acetylcholinesterase [1] was 1.98 µM; against Cholinesterase, not below 10 µM. Also, in [2], the inhibition was less than 10%.

Turning to `O=c1cc(OCCCCn2cc(Cn3nnc4ccccc43)nn2)c2ccccc2o1`, the IC50 is 0.234 µM against Acetylcholinesterase [1] and not below 10 µM against Cholinesterase. In [2], this molecule had an inhibition of 22.4%.

Take `O=c1cc(OCCn2cc(Cn3nc4ccccc4n3)nn2)c2ccccc2o1`: the values for the IC50 against Acetylcholinesterase [1] and at Cholinesterase were 1.89 µM and not below 10 µM, respectively. Besides, in data set [2], the inhibition was less than 10%.

As to `O=c1ccc2ccc(OCCn3cc(Cn4nc5ccccc5n4)nn3)cc2o1`, the figures for the 50% inhibitory concentration (IC50) at Acetylcholinesterase [1] and at Cholinesterase were 1.18 µM and not below 10 µM, respectively. The inhibition in data set [2] was less than 10%.

Regarding `O=c1ccc2ccc(OCCCn3cc(Cn4nnc5ccccc54)nn3)cc2o1`, the IC50 at Acetylcholinesterase [1] was 2.92 µM; on Cholinesterase, not below 10 µM. This molecule also showed an inhibition in data set [2] of 15.9%.

Take `O=c1cc(OCCCCCCn2cc(COn3nnc4ccccc43)nn2)c2ccccc2o1`: the half-inhibitory concentration (IC50) at Acetylcholinesterase [1] and against Cholinesterase was not below 10 µM each time. The same molecule yielded an inhibition in [2] of less than 10%.

On to `O=c1ccc2ccc(OCCn3cc(Cn4nnc5ccccc54)nn3)cc2o1`, for which the IC50 at Acetylcholinesterase [1] is 2.11 µM; at Cholinesterase, not below 10 µM. In [2], the inhibition came out at 29.4%.

As to `O=c1ccc2ccc(OCCCCn3cc(COn4nnc5ccccc54)nn3)cc2o1`, the IC50 on Acetylcholinesterase [1] and at Cholinesterase was not below 10 µM in each case. The same molecule had an inhibition in [2] of less than 10%.

`O=c1cc(OCCCn2cc(Cn3nc4ccccc4n3)nn2)c2ccccc2o1`: the IC50 is 1.67 µM at Acetylcholinesterase [1] and not below 10 µM against Cholinesterase. Moreover, in data set [2], the inhibition was less than 10%.

By Ki is commonly meant the dissociation constant of the complex between target and ligand, obtained from inhibition or displacement. On to `O=c1cc(OCCCn2cc(Cn3nnc4ccccc43)nn2)c2ccccc2o1`, for which the figures for the IC50 against Acetylcholinesterase [1] and on Cholinesterase were 0.059 µM and not below 10 µM, respectively. Moreover, in data set [2], the inhibition was 34.3%. Also, on Acetylcholinesterase [3], the Ki came to 0.0417 nM. The inhibition entry in data set [4], in data set [5] and in [6] was “Active” in each case. Further, the result (in [7]; in [8]; in [9]; in data set [10]; in the data set on DNA [11]; in the data set with DNA [12]) was Active. Also, the Activity entry with SH-SY5Y is “Non-Toxic”. Also, the result in data set [13] was inactive.

Consider `O=c1ccc2ccc(OCCCCCn3cc(Cn4nc5ccccc5n4)nn3)cc2o1`, for which the half-inhibitory concentration (IC50) on Acetylcholinesterase [1] and against Cholinesterase was not below 10 µM throughout. This molecule yielded an inhibition in [2] of less than 10%.

Regarding `O=c1cc(OCCn2cc(Cn3nnc4ccccc43)nn2)c2ccccc2o1`, the IC50 was 0.097 µM against Acetylcholinesterase [1] and not below 10 µM on Cholinesterase. In addition, in data set [2], the inhibition was 36.7%.

Turning to `O=c1cc(OCCCCCCn2cc(Cn3nnc4ccccc43)nn2)c2ccccc2o1`, the half-maximal inhibitory concentration (IC50) is 5.42 µM against Acetylcholinesterase [1] and not below 10 µM against Cholinesterase. This molecule also gave an inhibition in data set [2] of less than 10%.
